Measurements taken from ChEMBL document CHEMBL4000143, “Proof of concept study for designed multiple ligands targeting the dopamine D2, serotonin 5-HT2A, and muscarinic M1 acetylcholine receptors” (J Med Chem, 2015).
Calls of active or inactive are those of the source. The calls are words filed in the database; no cut-off is given here.

Legend:
[1] = biological target: T1, 5-hydroxytryptamine receptor 2A (Homo sapiens, UniProt P28223); experiment: Antagonist activity at human 5-HT2A receptor expressed in F1pIn CHO cells assessed as inhibition of serotonin-induced myo-inositol 1 phosphate accumulation after 1 hr by HTRF assay; type: functional, cell-based
T1 sequence (P28223 whole entry): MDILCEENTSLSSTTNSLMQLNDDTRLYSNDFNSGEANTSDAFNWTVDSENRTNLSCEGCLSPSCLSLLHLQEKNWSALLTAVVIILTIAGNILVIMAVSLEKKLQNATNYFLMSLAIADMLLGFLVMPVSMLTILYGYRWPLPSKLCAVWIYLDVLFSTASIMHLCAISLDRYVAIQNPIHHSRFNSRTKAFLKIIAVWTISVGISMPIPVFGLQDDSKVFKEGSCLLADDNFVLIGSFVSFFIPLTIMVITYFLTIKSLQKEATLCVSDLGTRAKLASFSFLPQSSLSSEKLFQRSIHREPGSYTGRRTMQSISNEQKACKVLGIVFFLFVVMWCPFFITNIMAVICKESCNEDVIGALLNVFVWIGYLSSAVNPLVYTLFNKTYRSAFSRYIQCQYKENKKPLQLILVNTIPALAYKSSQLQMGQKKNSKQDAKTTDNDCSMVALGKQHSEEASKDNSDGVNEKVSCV
Outline: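 Functional affinity (KB) from interaction studies against varying serotonin concentrations in an IP1 accumulation assay in 5-HT2A-FlpIn CHO cells. Mean of three to four experiments, each run in duplicate.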

D(2) dopamine receptor [2] = biological target: T2, D(2) dopamine receptor (Homo sapiens, UniProt P14416); experiment: Displacement of [3H]-raclopride from human dopamine D2L receptor expressed in F1pIn CHO cells after 60 mins by scintillation counting analysis; type: cell-based
T2 sequence (P14416 whole entry): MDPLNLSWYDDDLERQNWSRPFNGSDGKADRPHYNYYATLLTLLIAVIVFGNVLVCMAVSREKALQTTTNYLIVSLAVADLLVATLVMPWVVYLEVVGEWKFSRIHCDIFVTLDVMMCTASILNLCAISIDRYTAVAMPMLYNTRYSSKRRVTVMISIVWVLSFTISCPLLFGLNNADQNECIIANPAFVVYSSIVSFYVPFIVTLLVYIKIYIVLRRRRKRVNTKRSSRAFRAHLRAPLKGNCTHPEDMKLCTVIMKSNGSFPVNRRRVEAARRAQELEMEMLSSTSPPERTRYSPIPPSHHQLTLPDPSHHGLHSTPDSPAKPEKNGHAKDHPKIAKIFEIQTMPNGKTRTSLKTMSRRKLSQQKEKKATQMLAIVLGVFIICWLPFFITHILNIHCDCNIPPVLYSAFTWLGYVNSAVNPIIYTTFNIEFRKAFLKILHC
Outline: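 Binding in whole D2L-FlpIn CHO cells with [3H]raclopride as radioligand. Mean of three to four experiments, each run in duplicate.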

[3] = biological target: Muscarinic acetylcholine receptor M1 (Homo sapiens) (UniProt P11229); experiment: Agonist activity at human mAChR1 receptor expressed in F1pIn CHO cells assessed as induction of intracellular calcium mobilization relative to acetylcholine
Muscarinic acetylcholine receptor M1 (Homo sapiens), sequence (P11229 whole entry, looked up): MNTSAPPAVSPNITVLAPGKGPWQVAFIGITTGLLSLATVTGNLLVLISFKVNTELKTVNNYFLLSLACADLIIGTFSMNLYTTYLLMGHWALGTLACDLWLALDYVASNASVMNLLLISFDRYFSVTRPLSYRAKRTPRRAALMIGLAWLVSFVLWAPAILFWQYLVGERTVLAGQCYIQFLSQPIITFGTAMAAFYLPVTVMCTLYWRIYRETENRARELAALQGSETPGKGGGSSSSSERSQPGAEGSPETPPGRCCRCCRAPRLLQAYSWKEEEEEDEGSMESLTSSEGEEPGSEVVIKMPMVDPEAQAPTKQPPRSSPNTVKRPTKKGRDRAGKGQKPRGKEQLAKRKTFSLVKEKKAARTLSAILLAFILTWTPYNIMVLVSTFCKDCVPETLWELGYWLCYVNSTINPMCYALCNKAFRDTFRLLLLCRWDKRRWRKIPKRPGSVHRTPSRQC

D(2) dopamine receptor [4] = biological target: T2, D(2) dopamine receptor; experiment: Antagonist activity at human dopamine D2L receptor expressed in F1pIn CHO cells assessed as inhibition of ERK1/2 phosphorylation incubated for 5 mins by AlphaScreen assay; type: cell-based
Outline: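 Functional affinity (KB) from interaction studies against varying dopamine concentrations, read out as pERK1/2 levels in D2L-FlpIn CHO cells. Data fitted by Gaddum–Schild analysis. Mean of three to four experiments, each run in duplicate.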

[5] = biological target: T1, 5-hydroxytryptamine receptor 2A; experiment: Displacement of [3H]ketanserin from human 5-HT2A receptor expressed in F1pIn CHO cell membranes after 1 hr by scintillation counting method
Outline: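 Binding in 5-HT2A-FlpIn CHO cell membranes with [3H]ketanserin as radioligand. Mean of three to four experiments, each run in duplicate.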

D(2) dopamine receptor [6] = biological target: T2, D(2) dopamine receptor; experiment: Antagonist activity at human dopamine D2L receptor expressed in F1pIn CHO cells assessed as inhibition of ERK1/2 phosphorylation by time-course assay; type: cell-based
[7] = biological target: Muscarinic acetylcholine receptor M1 (Homo sapiens) (UniProt P11229); experiment: Agonist activity at human mAChR1 receptor expressed in F1pIn CHO cells assessed as induction of intracellular calcium mobilization
D(2) dopamine receptor [8] = biological target: T2, D(2) dopamine receptor; experiment: Agonist activity at human dopamine D2L receptor expressed in F1pIn CHO cells assessed as […] forskolin-mediated cAMP accumulation incubated for 30 mins by AlphaScreen assay relative to ropinirole; type: functional, cell-based
Outline: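 D2L-FlpIn CHO cells, cAMP signalling. Emax is given as a percentage of the maximal response to ropinirole. Mean of four to six experiments, each run in duplicate.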

D(2) dopamine receptor [9] = biological target: T2, D(2) dopamine receptor; experiment: Agonist activity at human dopamine D2L receptor expressed in F1pIn CHO cells assessed as induction of ERK1/2 phosphorylation incubated for 5 mins by AlphaScreen assay relative to FBS; type: cell-based
Outline: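 D2L-FlpIn CHO cells, pERK1/2 assay. Emax is given as a percentage of the maximal response to FBS. Mean of four to six experiments, each run in duplicate.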

D(2) dopamine receptor [10] = biological target: T2, D(2) dopamine receptor; experiment: Agonist activity at human dopamine D2L receptor expressed in F1pIn CHO cells assessed as induction of ERK1/2 phosphorylation by time-course assay; type: cell-based
D(2) dopamine receptor [11] = biological target: T2, D(2) dopamine receptor; experiment: Agonist activity at human dopamine D2L receptor expressed in F1pIn CHO cells assessed as […] forskolin-mediated cAMP accumulation incubated for 30 mins by AlphaScreen assay; type: functional, cell-based
Outline: (§1)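 D2L-FlpIn CHO cells. Agonist concentration–response curves were measured for cAMP signalling and for ERK1/2 phosphorylation. Mean of four to six experiments, each run in duplicate.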

D(2) dopamine receptor [12] = biological target: T2, D(2) dopamine receptor; experiment: Agonist activity at human dopamine D2L receptor expressed in F1pIn CHO cells assessed as induction of ERK1/2 phosphorylation incubated for 5 mins by AlphaScreen assay; type: cell-based; outline: as §1

SMILES	Kb [1] [nM]	pKb [1]	Ki (D(2) dopamine receptor [2]) [nM]	Emax [3]	Kb (D(2) dopamine receptor [4]) [nM]	pKb (D(2) dopamine receptor [4])	Ki [5] [nM]	inhibition (D(2) dopamine receptor [6])	pEC50 [7]	Emax (D(2) dopamine receptor [8]) [%]	Emax (D(2) dopamine receptor [9]) [%]	Activity (D(2) dopamine receptor [10])	EC50 (D(2) dopamine receptor [11]) [nM]	EC50 (D(2) dopamine receptor [12]) [nM]
O=C(Cc1ccccc1)NC1CCN(CCCN2C(=O)COc3ccccc32)CC1	1570	5.8	834	101%	2090	5.68	1040							
O=C1COc2ccccc2N1CCCN1CCN(c2nsc3ccccc23)CC1	235	6.63	17.7		7	8.16	5.8	Active						
O=C1COc2ccccc2N1CCCN1CCN(c2cccc(Cl)c2Cl)CC1	1860	5.73	273	inactive	99	7	75.8	Active	inactive					
COc1ccccc1N1CCN(CCCN2C(=O)COc3ccccc32)CC1	578	6.24	42.7	inactive	7.8	8.11	275	Active	inactive					

The remaining compounds from weak to strong by Ki (D(2) dopamine receptor [2]), led by results:

Kb [1] [nM]	pKb [1]	Ki (D(2) dopamine receptor [2]) [nM]	Emax [3]	Kb (D(2) dopamine receptor [4]) [nM]	pKb (D(2) dopamine receptor [4])	Ki [5] [nM]	inhibition (D(2) dopamine receptor [6])	pEC50 [7]	Emax (D(2) dopamine receptor [8]) [%]	Emax (D(2) dopamine receptor [9]) [%]	Activity (D(2) dopamine receptor [10])	EC50 (D(2) dopamine receptor [11]) [nM]	EC50 (D(2) dopamine receptor [12]) [nM]	SMILES
21.2	7.67	3.2	inactive	1.2	8.91	2.7	Active	inactive						O=C1COc2ccccc2N1CCCN1CCC(c2noc3cc(F)ccc23)CC1
1140	5.94	1.7	inactive			568		inactive	97	26	Active	0.096	0.64	O=C1COc2ccccc2N1CCCN1CCN(c2cccc3[nH]c(=O)oc23)CC1
